# Sampled rows, rich in hits. Any-hit rate of the full collection: about 6.8%.
# HCV core dimer: blocks dimerization of HCV core protein | inhibition, % at 5 µM | 300,000 compounds, 0.33% hits | TR-FRET GST/Flag-core106 dimerization, 1536-well;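 active means inhibition above the mean of all tested compounds plus 3 SD, set per screening campaign, cut at about 45% in these data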
#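 Test system: GST/Flag-tagged HCV core106 proteins; Medium: KF-containing HEPES buffer, pH 7.45, DTT, CHAPS, BSA; Times: compound-protein-antibody incubation 4 h at 22.5 °C; Detection: TR-FRET 671 and 617 nm emission; Benchmarks: wells lacking GST-core106 and wells with excess unlabelled core106.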
# ALR inh: blocks human ALR sulfhydryl oxidase activity; P55789; purified ALR, DTT oxidation, H2O2 HRP-luminol luminescence; inhibition, % (test concentration not listed); 290,000 compounds, 3.8% hits;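 active means mean replicate inhibition above about 79%, with every replicate also reaching it, limit read from the data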
# Target sequence (P55789 whole entry, looked up): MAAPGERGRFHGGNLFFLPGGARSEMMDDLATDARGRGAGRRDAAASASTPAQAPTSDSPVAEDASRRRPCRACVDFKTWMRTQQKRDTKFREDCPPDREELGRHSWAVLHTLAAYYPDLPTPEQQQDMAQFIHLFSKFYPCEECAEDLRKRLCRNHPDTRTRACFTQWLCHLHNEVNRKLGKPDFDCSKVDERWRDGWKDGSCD
# HSF1 activator: increases HSF-1 driven luciferase reporter signal; AID 504408; NIH3T3-HGL HSF-1 luciferase reporter, MG132, 8 h; 100% = twice DMSO control signal; activation, % at 9 µM; 300,000 compounds, 1.7% hits;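 active means mean replicate activation of at least 50% with a set share of replicates each reaching 50%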;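 further: 0% = median of the neutral control wells and 100% = twice that signal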
# PHOSPHO1 inh: blocks human PHOSPHO1 phosphatase activity. recombinant PHOSPHO1, absorbance phosphatase assay. inhibition, % at 13.3 µM. 290,000 compounds, 1.1% hits. AID 1565; in the data active means inhibition above about 60%
# AI-2 QS modul: modulators of Vibrio harveyi AI-2 quorum sensing system. Vibrio harveyi JMH597 AI-2 luminescence/OD600 ratio, 9 h; active compounds read low; strain lacks LuxN and CqsS sensors; 0 = neutral-control median. activity change, % at 7.5 µM. 300,000 compounds, 0.4% hits. AID 2094; in the data active means activity change below about -75%, passing the limit was not always enough;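 further: luminescence divided by OD600 gain over 9 h not by final OD600 alone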
# HSF1 inh: HSF1 inhibition; activity change, negative = inhibition, % at 7.5 µM (by protocol); NIH3T3-HGL HSE-luciferase, MG132-induced, luminescence 8 h; active compounds read low; 300,000 compounds, 0.77% hits;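 active means more than half of replicate wells show activity change below -50%, luminescence cut by over half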;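 further: luciferase reports HSF-1 transcriptional activity via heat shock element; 0% = median of DMSO wells and -100% = zero luminescence signal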
# Numbers without * were called inactive; ? = inconclusive; nt = no result given.
SMILES,HCV core dimer,ALR inh,HSF1 activator,PHOSPHO1 inh,AI-2 QS modul,HSF1 inh
Cn1c(CNC(=O)c2ccco2)nnc1SCC(=O)Nc1cccc(Br)c1,0,-2,-14,93*,5,0
Cc1ccc(N(C(=O)c2ccc(Br)o2)C2C=CS(=O)(=O)C2)cc1 (stereo not drawn),0,77*,28,15,18,8
CC(C)C(=O)N1CCN(c2ccc(NC(=O)c3ccc([N+](=O)[O-])o3)cc2)CC1,-4,nt,?,26,17,33
N#Cc1c(NC(=O)c2cccc(S(=O)(=O)Nc3ccc(C(=O)O)cc3)c2)sc2c1CCCC2,-2,89*,-15,-4,30,-9
COc1cc(C2C(C(=O)/C=C/c3ccccc3)=C(O)C(=O)N2c2ccccn2)ccc1O (stereo not drawn),2,54,7,13,7,2
c1ccc2sc(SCSc3nc4ccccc4s3)nc2c1,-3,-7,7,25,13,9
O=C(CN1CCCCCC1)Nc1cccc([N+](=O)[O-])c1,0,3,-14,-155,0,-6
COc1cc(/C=N/NC(=O)CC23CC4CC(CC(C4)C2)C3)cc(Br)c1OCC(=O)N(C)C,16,-54,-8,-2,23,-9
COC(=O)c1c(C)[nH]c(C(=O)/C=C/c2ccccc2F)c1C,-2,4,66*,20,23,27
Cc1cc(C2=CC(=O)C[C@H](c3ccc4c(c3)OCO4)C2)ccc1F,nt,-1,nt,nt,nt,nt
CCOC(=O)N1CCN(C(=O)CS(=O)(=O)c2cn(Cc3ccc(F)cc3)c3ccccc23)CC1,12,-4,96*,31,10,70
Cc1ccc(-n2cc(C(=O)c3ccccc3O)cn2)cc1,4,-11,-79,28,-4,-77*
N#Cc1ccccc1OCC(=O)Nc1ccc(S(=O)(=O)N2CCOCC2)cc1,nt,0,nt,nt,nt,nt
CCOC(=O)c1ccc2c(c1)C1C=CCC1C(C(=O)OCC)N2 (stereo not drawn),55*,nt,2,-21,17,3
COc1ccccc1C(=O)NC(=O)COC(=O)c1ccc(C)o1,3,-10,10,nt,10,3
CCC(C)Nc1nc2c(c(=O)n(C)c(=O)n2C)n1Cc1cccc(C)c1 (stereo not drawn),3,97*,4,-4,26,1
CC(Oc1ccccc1)C(=O)N=Nc1c(O)[nH]c2ccc(Br)cc12 (stereo not drawn),-1,-8,70*,-6,10,25
Nc1nc2ccc(O)cc2s1,0,99*,18,0,12,-3
O=C1CCCCN1CCC(=O)N1CCCC(N2CCN(c3ccccc3)CC2)C1 (stereo not drawn),11,93*,1,75*,13,0
CCOC(=O)c1c(-c2ccc(C)o2)csc1NC(=O)CN1CCCCC1,6,6,18,29,20,4
O=C(C1CCN(S(=O)(=O)c2cccc3nsnc23)CC1)N1CCCc2ccccc21,1,-19,8,60*,19,-2
COc1cc(/C=N/NC(=O)c2ccc(=O)[nH]n2)ccc1O,-12,99*,-3,8,28,-13
Cc1c(C(=O)NC2CCC(C)CC2)oc2ccccc12 (stereo not drawn),0,4,40,13,7,26
NC(=S)N/N=C/c1ccccc1O,-4,38,4,19,17,0
COc1ccc(-c2cn3cccc(C)c3n2)cc1Br,5,7,62*,1,14,41
CCn1c(C)nc2cc(C(=O)NNC(=O)CN(C)S(=O)(=O)c3ccc(NC(C)=O)cc3)ccc21,nt,0,nt,nt,nt,nt
Cc1nn(-c2ccc(F)cc2)c(C)c1CN1CCN(CCC(C)C)C(CCO)C1 (stereo not drawn),0,6,-1,23,0,-1
CCN(CC)C(=S)SCC(=O)c1ccc(F)cc1,-1,3,66*,24,6,43
CCCN1CCC(NC(=O)Cc2ccc(C)cc2)CC1,0,-1,4,19,19,0

# Source: PubChem BioAssay
